Arr AP2 block – blocks beta-arrestin peptide binding to AP2 adaptin. FITC-arrestin peptide / GST-AP2 beads, flow cytometry; AP2 beta2 appendage carries R879A mutation. inhibition, % at 10 µM. 340,000 tested, 0.31% active. AID 504490;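 active = inhibition above a set limit, near 3 SD of compounds lacking own fluorescence, cut at about 54% in these data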;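 also: plate controls were DMSO wells for no effect and 5 µM unlabelled arrestin peptide for full effect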
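System: GST-AP2 R879A glutathione beads | Also added: FITC-arrestin peptide, 50 nM | Times: 12 min plus 1 h, RT | Signal: Bead flow cytometry, FITC channel | Buffer or medium: PBS with 0.05% Tween 20 and 0.1% BSA | Read-out basis: Percent drop in bead-associated FITC signal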
ABCB6 inh MLPCN – inhibitors of human ABC transporter ABCB6; Q9NP58; K562-ABCB6 porphyrin accumulation, flow cytometry, 1 h; active compounds read low; fluorescence ratio to DMSO, % at 10 µM; 360,000 tested, 0.19% active;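 active = fluorescence ratio to DMSO below 75%, the collection mean minus 3 SD; inconclusive = too few cells collected in the well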;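 also: signal is porphyrin accumulated inside mitochondria; 100% equals median channel fluorescence of DMSO control wells; lower ratio means ABCB6 inhibition with less porphyrin fluorescence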
Myeloid diff 2 – compounds promoting myeloid differentiation; ER-HoxA9 myeloid progenitors, lysozyme-GFP differentiation, flow cytometry; calls only at 10 µM; 360,000 tested, 1% active; AID 624256;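 active = normalized GFP-positive differentiation at or above the plate's own cutoff, the solvent-only control mean plus 3 SD; inconclusive = no clear call, values can overlap the other calls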;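 also: cells exposed to compound for four days before flow analysis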
Exocytosis inh – lytic granule exocytosis inhibition. AID 651702. 360,000 tested, 0.66% active. inhibition, % at 10 µM. TALL-104 LAMP-1 surface exposure, flow cytometry; cells stimulated with thapsigargin and PMA;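 active = inhibition above about 55%, limit read from the data; inconclusive = no clear call, values can overlap the other calls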
ATG4B inh – blocks human ATG4B protease cleavage of LC3 substrate; Q9Y4P1; ATG4B cleavage of LC3-PLA2, NBD-HPC fluorescence, 1 h; inhibition, % at 8.33 µM; 340,000 tested, 0.51% active; in the data active = inhibition above about 40%
Target sequence (Q9Y4P1 whole entry, looked up): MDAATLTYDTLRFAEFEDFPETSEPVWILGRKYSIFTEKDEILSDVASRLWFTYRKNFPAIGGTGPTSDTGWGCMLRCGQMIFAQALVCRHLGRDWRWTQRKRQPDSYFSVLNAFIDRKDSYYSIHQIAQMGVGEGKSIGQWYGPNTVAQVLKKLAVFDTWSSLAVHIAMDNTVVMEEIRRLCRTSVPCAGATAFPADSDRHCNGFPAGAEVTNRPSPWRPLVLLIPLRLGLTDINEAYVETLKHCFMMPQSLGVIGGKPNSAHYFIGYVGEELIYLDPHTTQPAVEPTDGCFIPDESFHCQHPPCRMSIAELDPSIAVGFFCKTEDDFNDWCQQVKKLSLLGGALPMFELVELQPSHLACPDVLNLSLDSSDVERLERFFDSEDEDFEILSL
CendR NRP1 mod – alters CendR peptide binding to human NRP-1 | inhibition, % at 25 µM | FAM-RPARPAR peptide binding to NRP-1, fluorescence polarization | 360,000 tested, 0.85% active;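 active = inhibition or corrected inhibition above about 18%, plus a signal ratio from 0.5 to 1.5, limit read from the data, passing the limit was not always enough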
Myeloid diff CP1 – promotes myeloid progenitor differentiation. calls only. AID 651706. ER-HoxA9 myeloid progenitors, GFP/Mac1 double-positive flow. 2,300 tested, 2% active. shares compounds with Myeloid diff 2;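 active = share of green or green-and-red cells above 9 and 9% in run 1 or 4 and 3% in run 2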
GFP autofluor – flagged as fluorescent in myeloid differentiation counter-screen | ER-HoxA9 myeloid progenitors, no estrogen, GFP autofluorescence flow cytometry; vehicle wells 0%, positive control 100% | 2,300 tested, 7.4% active | fluorescence response, % (test concentration not listed) | shares compounds with Myeloid diff 2;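 active = over 5% cells positive for green fluorescent reporter, or over 2% positive for both it and APC stain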;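 also: range taken on the double positive population between DMSO and positive control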
Numbers without * were called inactive; i = inactive; ? = inconclusive; nt = no result given; + = active, no number. Rows were chosen to be rich in hits. Some 3.3% of all compounds tested hit in one or more screens of this group.

SMILES	Arr AP2 block	ABCB6 inh MLPCN	Myeloid diff 2	Exocytosis inh	ATG4B inh	CendR NRP1 mod	Myeloid diff CP1	GFP autofluor
CCCCOc1ccc(C(O)(CCC)CCN2CCOCC2)cc1 (centres undefined)	-21.8	94.0	i	4.3	-5.9	-3.7	i	0.0
Cc1ccc2nsnc2c1NC(=O)c1ccc([N+](=O)[O-])o1	43.0	101.0	+	-4.8	-0.9	1.4	i	0.0
O=C(Nc1nnc(CCN2CCCCC2)s1)C1CCCCC1	6.7	101.0	i	1.7	9.8	7.4	nt	nt
CC(C)c1nc(CNC(=O)CC2C(=O)NCCN2Cc2ccccc2)cs1 (centres undefined)	nt	477.0	i	4.1	nt	-5.9	i	0.0
CCN(c1ccccc1)S(=O)(=O)c1ccc(Cl)c(NC(=O)c2ccc(=O)[nH]n2)c1	5.6	92.0	i	0.5	-7.2	-15.8	nt	nt
Cc1cc(C)c2nc(SCC(=O)Nc3ccccc3N3CCOCC3)c(C#N)cc2c1	15.4	100.0	+	1.3	-6.8	-16.4	i	0.0
Cc1c(Cl)cccc1N=Cc1ccc([N+](=O)[O-])s1	-1.7	114.0	i	10.0	11.8	-22.5	i	0.0
CC(C)(C)OC(=O)C[C@@H]1C/C=C\C[C@H](CC(=O)NCCO)C(=O)N[C@H](Cc2ccccc2)COC1=O	4.2	102.0	i	4.8	-20.0	-1.4	nt	nt
Cc1ccc(-n2c(O)c(C=Nc3ccccc3-c3n[nH]c(=S)[nH]c3=O)c3ccccc3c2=O)cc1C	12.7	99.0	i	-0.8	19.2	-95.1	i	0.0
O=C(COc1ccccc1)Nc1nc2cc3c(cc2s1)OCCO3	9.3	100.0	i	-0.2	-6.5	8.6	i	0.7
COC(=O)CSc1nnc(-c2ccc(S(=O)(=O)N3CCCCC3)cc2)o1	10.0	100.0	+	8.7	1.0	-6.9	i	0.5
CCOc1ccc(C(=O)NCC(=O)OCc2c(F)cccc2Cl)cc1OCC	1.8	94.0	i	1.0	9.9	10.1	i	0.0
Cc1ccccc1OCC(=O)Nc1ccc2[nH]ncc2c1	-0.1	102.0	i	-4.1	8.5	-0.5	nt	nt
CCC(C)NC(=S)Nc1ccc2nc(N3CCN(CC)CC3)cc(C)c2c1 (centres undefined)	6.0	98.0	+	-3.0	-9.5	-6.8	i	0.0
O=C(NCc1cccnc1)C1Cc2c(-c3ccc(Cl)cc3)ccnc2O1 (centres undefined)	nt	96.0	+	1.2	nt	-7.8	i	0.0
Cc1c(C(=O)O)sc2nc3n(c(=O)c12)CCC(C)CC3 (centres undefined)	16.6	105.0	+	-1.1	-7.9	-4.8	i	0.0
Cc1sc(NC(=O)CSc2n[nH]c(N)n2)c(C#N)c1C	30.7	159.0	+	17.9	5.0	-31.1	i	16.3*
CCC(c1nc2ccccc2[nH]1)n1c(-c2ccc3ccccc3c2)nc2ccccc21 (centres undefined)	nt	nt	i	6.0	nt	1.3	nt	nt
CCc1c(N)nc(N)nc1Nc1ccc(C)c(C)c1	-5.8	98.0	i	0.6	-9.9	3.7	i	0.9
COc1ccc(CN2CCNC(=O)C2CC(=O)NCc2csc(C)n2)c(F)c1 (centres undefined)	0.2	100.0	i	1.0	-0.6	0.8	nt	nt
COCOc1cc(O)c(C(=O)/C=C/c2ccccc2)c(OCOC)c1	18.9	99.0	i	-2.1	-2.6	-7.9	nt	nt
NC(=S)N/N=C/c1ccc(-c2ccc([N+](=O)[O-])cc2)o1	-9.1	113.0	i	29.0	-15.3	-43.4	i	3.2
CN(C)c1ccc(-c2cc(NC=O)c3ncc(-c4ccc(F)c(Cl)c4)n3c2)cc1	nt	115.0	+	1.9	nt	-129.7	i	1.1
CC(=O)Nc1cccc(N=NN2CCOCC2)c1	-5.6	100.0	i	-4.6	-4.7	2.9	nt	nt
Cn1nnnc1Sc1ccc([N+](=O)[O-])cc1Cl	8.3	96.0	i	-0.6	-1.8	-3.7	i	0.5
SMILES	Arr AP2 block	ABCB6 inh MLPCN	Myeloid diff 2	Exocytosis inh	ATG4B inh	CendR NRP1 mod	Myeloid diff CP1	GFP autofluor
CCC(=O)c1cn(CC(=O)Nc2ccccc2Cl)c2ccccc12	7.4	169.0	+	-14.0	-1.6	-8.0	i	2.1*
O=C(Cc1cc(=O)[nH][nH]1)N/N=C/C(Cl)=C/c1ccccc1	-2.1	101.0	i	-3.0	2.9	-0.7	i	0.5
Fc1ccc(C(c2nnnn2C2CCCC2)N2CCN(Cc3ccncc3)CC2)cc1 (centres undefined)	20.5	99.0	+	-1.0	0.5	10.6	i	0.0
Cc1[nH]c2ccccc2c1C(=O)COC(=O)c1ccc([N+](=O)[O-])s1	-0.3	103.0	i	0.9	-15.4	0.1	i	1.1
O=CNc1cc(-c2ccccc2)cn2c(-c3ccc(F)c(Cl)c3)cnc12	nt	104.0	i	-2.6	nt	-38.9	nt	nt
Cc1nc2c(C(=O)N3CCN(c4ccccn4)CC3)cnn2c(C)c1Cc1cccc(Cl)c1	29.7	91.0	i	-2.9	-1.0	-13.6	nt	nt
Cc1cccc(NC(=S)N(C)C2CCCCC2)c1	15.5	91.0	i	-2.2	-9.3	-1.7	i	0.0
COc1ccccc1COc1cccn2c(N(C)C(=O)CCC3CCCC3)c(C)nc12	nt	91.0	+	-0.2	nt	6.3	i	0.0
C[C@@H]1CN([C@@H](C)CO)C(=O)CCCn2nncc2CO[C@H]1CN(C)S(=O)(=O)c1ccc2ccccc2c1	nt	94.0	i	-3.5	nt	-4.4	i	0.0
COc1oc(C(=O)NC2CCCCC2)c(-c2ccc(Cl)cc2)c1S(=O)(=O)c1ccccc1	11.1	97.0	nt	11.4	-7.6	1.9	nt	nt
Cc1ccc(S(=O)(=O)/N=C(\N)Nc2nc(C)c3cc(C)c(C)cc3n2)cc1	1.8	99.0	i	0.7	-16.8	-7.1	i	0.0
C#CCOCCOCCOCCNc1nc(N2CCOCC2)nc(N2CCN(C(=O)[C@H]([C@@H](C)CC)n3cc(CCCCN)nn3)CC2)n1	5.4	102.0	+	-3.5	-7.6	6.4	i	1.1
CC(C)C1O/C(=N/C(=O)Nc2ccc(Cl)c(Cl)c2)NC1=O (centres undefined)	40.3	99.0	i	4.5	-10.1	-4.0	i	0.0
Cc1c(Cl)cccc1NC(=O)C(=O)NNS(=O)(=O)c1ccc(F)cc1	25.2	89.0	i	0.4	-2.5	6.3	nt	nt
Cc1ccc(S(=O)(=O)N2CCC(C(=O)Nc3ccc(S(=O)(=O)N4CCOCC4)cc3)CC2)cc1	-11.5	93.0	i	1.7	-17.4	5.2	nt	nt
C[n+]1ccccc1/C=C/c1ccc2ncccc2c1	2.6	102.0	+	-3.5	-3.0	2.7	+	0.3
